ChEMBL document CHEMBL5030566, “First-in-Class Inhibitors of the Ribosomal Oxygenase MINA53” (J Med Chem, 2021)
Active and inactive are the calls of the source. The rule behind the calls is not given here.

How the values were obtained:
U-87 MG [1] = assay: Synergistic cytotoxicity against human U-87MG cells assessed as combinantion index at ED90 after 24 hrs in presence of doxorubicin by MTT assay; format: functional, U-87MG ATCC
In short: (§1)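 Doxorubicin combined with inhibitor at a fixed 1:20 concentration ratio, 24 h exposure, U-87MG viability read by MTT. Combination index calculated with the CI equation and plotted against fractional growth inhibition. CI <0.9 is scored as synergism, 0.9–1.1 as additivity, >1.1 as antagonism. Mean of two independent experiments in triplicate.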

U-87 MG [2] = assay: Induction of DNA damage in human U-87MG cells assessed as increase in gamma H2AX phosphorylation at ser139 at 20 uM by Western blot analysis; format: functional, cell-based; conditions: U-87MG ATCC
[3] = Antiproliferative activity against human IMS-M2 cells at 100 uM incubated for 48 hrs by WST-1 assay; format: functional, cell-based
In short: (§2)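 Leukemia/lymphoma lines plated in triplicate at 5×10^3 cells/well. Exposed to increasing compound concentrations (maximum 100 μM) for 48 h at 37 °C, 5% CO2. WST-1 reagent then added for 1 h. IC50 obtained by nonlinear regression of dose–response curves.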

U-87 MG [4] = assay: Cytotoxicity against human U-87MG cells assessed as reduction in cell viability after 24 hrs in presence of doxorubicin by MTT assay; format: functional, cell-based; conditions: U-87MG ATCC
In short: (§3)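 U-87MG in RPMI with 10% FBS. Treated 24 h with doxorubicin alone, test compound alone, or both at a fixed doxorubicin:compound ratio of 1:20. Viability read by MTT absorbance and expressed as treated/control ×100. Mean ± SD of two independent experiments, each in triplicate.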

U-87 MG [5] = assay: Inhibition of KDM6 in human U-87MG cells assessed as increase in H3K27me3 level after 48 hrs by immunofluorescence analysis; format: cell-based
In short: (§4)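 U-87MG on coverslips, treated 24 h after plating with 50 μM compound for 48 h. Reference inhibitors: CPI-455 25 μM (KDM5), IOX-1 100 μM (KDM4), GSK-J4 10 μM (KDM6). PFA-fixed cells immunostained for H3K4me3, H3K9me3 or H3K27me3 with DAPI counterstain. Per-cell nuclear intensity quantified, ≥50 cells per condition; Mann–Whitney test vs DMSO.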

HeLa [6] = assay: Antiproliferative activity against human HeLa cells at 10 to 100 uM incubated for 72 to 120 hrs by MTT assay; format: functional, cell-based; conditions: dose 10-100 µM, time 72-120 hrs
In short: (§5)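 HEK293T or HeLa grown in DMEM with 10% FBS, mycoplasma-tested and STR-authenticated. Compounds added 24 h after seeding at 10–100 μM for 72–120 h; 0.5% DMSO as control. Viability by MTT colorimetric assay, expressed as treated/control ×100.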

OCI-AML2 = assay: Antiproliferative activity against human OCI-AML2 cells at 100 uM incubated for 48 hrs by WST-1 assay; format: functional, cell-based; in short: as §2
MKN-45 = assay: Antiproliferative activity against human MKN-45 cells at 10 to 100 uM incubated for 72 to 120 hrs by MTT assay; format: functional, cell-based; conditions: dose 10-100 µM, time 72-120 hrs
In short: (§6)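 HT-29, U-87MG or MKN-45 in RPMI with 10% FBS and L-glutamine. Seeded in sextuplicate at 1.5×10^3 cells/well; compounds at 10–100 μM added after 24 h and left 72, 96 or 120 h; 0.5% DMSO control. MTT absorbance read; viability as treated/control ×100. Mean ± SD of two independent experiments in triplicate.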

HEK-293T = assay: Antiproliferative activity against human HEK293T cells at 10 to 100 uM incubated for 72 to 120 hrs by MTT assay; format: functional, cell-based; conditions: dose 10-100 µM, time 72-120 hrs; in short: as §5
U-87 MG [7] = assay: Cytotoxicity against human U-87MG cells assessed as doxorubicin sensitization after 24 hrs in presence of doxorubicin by MTT assay; format: functional, cell-based; conditions: U-87MG ATCC; in short: as §3
U-87 MG [8] = assay: Induction of apoptosis in human U87-MG cells assessed as increase in apoptotic cells at 10 uM after 24 hrs in presence of 0.5 uM doxorubicin by propidium iodide staining based flow cytometry analysis; format: functional, U-87MG ATCC
In short: (§7)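 U-87MG treated 24 h with 10 μM compound, alone or with 0.5 μM doxorubicin. Cell-cycle phases and Sub-G1 fraction scored; three independent experiments.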

U-87 MG [9] = assay: Induction of cell cycle arrest in human U-87MG cells assessed as accumulation of cells at G2/M phase at 10 uM after 24 hrs by propidium iodide staining based flow cytometry analysis; format: functional; conditions: U-87MG ATCC; in short: as §7
MV4-11 = assay: Antiproliferative activity against human MV4-11 cells at 100 uM incubated for 48 hrs by WST-1 assay; format: functional, cell-based; in short: as §2
HeLa [10] = assay: Binding affinity to MINA53 in HeLa cells assessed as substrate trapping using RPL27A as substrate at 100 uM after 18 hrs by immunoprecipitation analysis; format: cell-based; conditions: Homo sapiens
U-87 MG [11] = assay: Synergistic cytotoxicity against human U-87MG cells assessed as combinantion index at ED75 after 24 hrs in presence of doxorubicin by MTT assay; format: functional, U-87MG ATCC; in short: as §1
U-87 MG [12] = assay: Synergistic cytotoxicity against human U-87MG cells assessed as reduction in cell viability at 20 uM after 24 hrs in presence of doxorubicin by MTT assay; format: functional, U-87MG ATCC; in short: as §3
U-87 MG [13] = assay: Antiproliferative activity against human U-87 MG cells incubated for 72 to 120 hrs by MTT assay; format: functional, cell-based; conditions: U-87MG ATCC, time 72-120 hrs; in short: as §6
U-87 MG [14] = assay: Binding affinity to MINA53 in U-87MG cells assessed as substrate trapping using RPL27A as substrate at 100 uM after 18 hrs by immunoprecipitation analysis; format: cell-based; conditions: Homo sapiens
U-87 MG [15] = assay: Inhibition of KDM5 in human U-87MG cells assessed as increase in H3K4me3 level after 48 hrs by immunofluorescence analysis; format: cell-based; in short: as §4
HEK293T [16] = assay: Binding affinity to NO66 in HEK293T cells assessed as substrate trapping using RPL8 as substrate at 100 uM after 18 hrs by immunoprecipitation analysis; format: cell-based; conditions: Homo sapiens
In short: (§8)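 HEK293T transiently expressing HA-MINA53, HA-NO66 or empty vector. Treated with 100 μM compound or 0.5% DMSO for 18 h. Cells lysed 1 h at 4 °C in JIES buffer; anti-HA agarose IP overnight, washed, eluted with HA peptide. Blots probed for RPL27A (MINA53) or RPL8 (NO66).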

U-87 MG [17] = assay: Induction of apoptosis in human U87-MG cells assessed as increase in sub-G1 cells at 10 uM after 24 hrs by propidium iodide staining based flow cytometry analysis; format: functional, cell-based; conditions: U-87MG ATCC; in short: as §7
OCI-AML-3 = assay: Antiproliferative activity against human OCI-AML-3 cells at 100 uM incubated for 48 hrs by WST-1 assay; format: functional, cell-based; in short: as §2
U-937 = assay: Antiproliferative activity against human U-937 cells at 100 uM incubated for 48 hrs by WST-1 assay; format: functional, cell-based; in short: as §2
KARPAS-299 = assay: Antiproliferative activity against human KARPAS-299 cells at 100 uM incubated for 48 hrs by WST-1 assay; format: functional, cell-based; in short: as §2
HEK293T [18] = assay: Binding affinity to MINA53 in HEK293T cells assessed as substrate trapping using RPL27A as substrate at 100 uM after 18 hrs by immunoprecipitation analysis; format: cell-based; conditions: Homo sapiens; in short: as §8
U-87 MG [19] = assay: Inhibition of KDM4 in human U-87MG cells assessed as increase in H3K9me3 level after 48 hrs by immunofluorescence analysis; format: cell-based; in short: as §4
Kasumi 1 = assay: Antiproliferative activity against human Kasumi 1 cells at 100 uM incubated for 48 hrs by WST-1 assay; format: functional, cell-based; in short: as §2
U-87 MG [20] = assay: Synergistic cytotoxicity against human U-87MG cells assessed as combinantion index at ED50 after 24 hrs in presence of doxorubicin by MTT assay; format: functional, U-87MG ATCC; in short: as §1
HT-29 = assay: Antiproliferative activity against human HT-29 cells at 10 to 100 uM incubated for 72 to 120 hrs by MTT assay; format: functional, cell-based; conditions: dose 10-100 µM, time 72-120 hrs; in short: as §6
HL-60 = assay: Antiproliferative activity against human HL-60 cells at 100 uM incubated for 48 hrs by WST-1 assay; format: functional, cell-based; in short: as §2
U-87 MG [21] = assay: Antagonist cytotoxicity against human U-87MG cells assessed as reduction in cell viability at 20 uM after 24 hrs in presence of doxorubicin by MTT assay; format: functional, cell-based; conditions: U-87MG ATCC; in short: as §3
NB-4 = assay: Antiproliferative activity against human NB-4 cells at 100 uM incubated for 48 hrs by WST-1 assay; format: functional, cell-based; in short: as §2
Homo sapiens [22] = species on record: Homo sapiens; assay: Inhibition of recombinant human NO66 expressed in Escherichia coli BL21 (DE3) using RPL8 N205PVEHPFGGGNHQHIGKPST224 as substrate at 100 uM preincubated for 15 mins followed by substrate addition and measured after 30 to 60 mins by RapidFire Mass spectrometry assay; conditions: time 45-75 min
In short: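 NO66 (E. coli BL21(DE3)-R3-pRARE2, TEV-cleaved) at 375 nM in 50 mM MES pH 7.0, 150 mM NaCl. Preincubated 15 min with compound. […] Formic-acid quench, RapidFire SPE-MS % hydroxylation.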

Homo sapiens [23] = species on record: Homo sapiens; assay: Inhibition of recombinant human MINA53 expressed in Escherichia coli BL21 (DE3) using RPL27A G31RGNAGGLHHHRINFDKYHP49 as substrate at 100 uM preincubated for 15 mins followed by substrate addition and measured after 30 to 60 mins by RapidFire Mass spectrometry assay; conditions: time 45-75 min

Row | IC50 (OCI-AML2) | IC50 (MV4-11) | IC50 (OCI-AML-3) | IC50 (U-937) | IC50 (KARPAS-299) | SMILES | CI (U-87 MG [1]) | Activity (U-87 MG [2]; TDE = time-dependent effect) | IC50 [3] | Activity (U-87 MG [4]) | inhibition (U-87 MG [5]) | Activity (HeLa [6]) | Activity (MKN-45) | Activity (HEK-293T) | Activity (U-87 MG [7]) | Activity (U-87 MG [9]) | CI (U-87 MG [11]) | Activity (U-87 MG [13]) | IC50 (Kasumi 1) | CI (U-87 MG [20]) | Activity (HT-29) | also measured
1 | Not Active | Not Active | Not Active | Not Active | Not Active | O=C(O)c1cnc(SCCc2ccccc2)[nH]c1=O | 22.1 | Tde | Not Active | Dose-Dependent Effect | inactive | Active | Active | Active | Dose-Dependent Effect | Active | 0.63 | Active | Not Active | 0.32 | inactive | Activity (U-87 MG [8]): 60%; Activity (HeLa [10]): Active; Activity (U-87 MG [12]): 75%; Activity (U-87 MG [14]): Active; inhibition (U-87 MG [15]): inactive; Activity (HEK293T [16]): inactive; Activity (U-87 MG [17]): Active; Activity (HEK293T [18]): Active; inhibition (U-87 MG [19]): inactive
2 | Not Active | Not Active | Not Active | Not Active | Not Active | O=C(O)c1cnc(SCCCc2ccccc2)[nH]c1=O | 0.18 | Tde | Not Active | Dose-Dependent Effect | inactive | Active | Active | Active | Dose-Dependent Effect | Active | 0.13 | Active | Not Active | 0.21 | inactive | Activity (U-87 MG [8]): 60%; Activity (HeLa [10]): Active; Activity (U-87 MG [12]): 75%; Activity (U-87 MG [14]): Active; inhibition (U-87 MG [15]): inactive; Activity (HEK293T [16]): inactive; Activity (U-87 MG [17]): Active; Activity (HEK293T [18]): Active; inhibition (U-87 MG [19]): inactive
3 |  |  |  |  |  | COC(=O)c1cnc(SCCCc2ccccc2)[nH]c1=O |  |  |  |  |  |  | Active |  |  |  |  | Active |  |  | Active | 
4 | Not Active | Not Active | Not Active | Not Active | Not Active | O=C(O)c1c[nH]c(=S)[nH]c1=O | 1 |  | Not Active |  |  |  | inactive |  |  | inactive | 1 | inactive | Not Active | 1 | inactive | Activity (U-87 MG [2]): inactive; IC50 (HL-60): Not Active; Activity (U-87 MG [21]): Active; IC50 (NB-4): Not Active
5 |  |  |  |  |  | O=C(O)CCNc1cc(N2CCc3ccccc3CC2)nc(-c2ccccn2)n1 |  |  |  |  |  |  |  |  |  |  |  |  |  |  |  | inhibition (Homo sapiens [22]): inactive; inhibition (Homo sapiens [23]): inactive
